The values that follow come from ChEMBL document CHEMBL1144718, “Novel 3-aroylpyrazolo[5,1-c][1,2,4]benzotriazine 5-oxides 8-substituted, ligands at GABAA/benzodiazepine receptor complex: synthesis, pharmacological and molecular modeling studies” (Bioorg Med Chem, 2008).

Structures are written as SMILES. Calls of active or inactive are those of the source. The calls are words filed in the database; no cut-off is given here.

Test [1] in a line: Displacement of [3H]flumazenil from GABAA/BzR complex in bovine cerebral cortex membrane. It is filed as cell membranes, Bos taurus. A digest of the protocol:
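Bovine cerebral cortex membranes in 50 mM Tris-citrate pH 7.4 incubated with [3H]Ro15-1788 (1–2 nM) for 1 h at 4 °C to equilibrium; nonspecific binding with 10^-5 M diazepam; DMSO ≤1%. Ki from ≥6 concentrations (10^-9–10^-5 M) by curve fitting and Cheng–Prusoff; percent inhibition at 10 µM; five determinations, triplicate.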

In test [2] the test system is Mus musculus. In words: Anticonvulsant activity against pentylenetetrazole-induced seizure in CD1 Albino mouse assessed as convulsant latency at 10 mg/kg, po after 30 mins. The format is functional. A digest of the protocol:
(§1)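 Male CD-1 mice (22–24 g), compound suspended in 1% CMC (sonicated) given po in 10 ml/kg; 30 min later PTZ 90 mg/kg sc (in saline). Latency (s) to shock and to convulsions recorded; clonic generalized convulsions counted over 30 min.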

Test [3] deals with Mus musculus. Description: Sedative activity in CD1 albino mouse assessed as reduction of curiosity at 3 mg/kg, po after 30 mins by hole-board test. The format is functional, organism-based. The arrangement: dose 3 mg/kg. A digest of the protocol:
(§2)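 Hole-board: male CD-1 mice given compound po (1% CMC) and placed individually on the board 30 min later, free to explore panel and holes for 5 min; spontaneous motility and exploration (panel and hole movements) scored.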

In test [4] the test system is Mus musculus. Description: Effect on motor coordination in CD1 Albino mouse assessed as number of falls in 30 secs at 30 mg/kg, po after 30 mins by rotarod test relative to control. It is filed as functional. A digest of the protocol: (§3)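 Rota-rod at 16 rpm in male CD-1 mice after po dosing in 1% CMC; number of falls in 30 s counted at 15, 30, 45 and 60 min post-administration.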

Test [5] relates to Mus musculus. In words: Sedative activity in CD1 albino mouse assessed as reduction of curiosity at 30 mg/kg, po after 30 mins by hole-board test. Further details: dose 30 mg/kg. It is filed as functional, organism-based. A digest of the protocol: as §2
Test [6] relates to Mus musculus. In words: Anticonvulsant activity against pentylenetetrazole-induced seizure in CD1 Albino mouse assessed as convulsant latency at 3 mg/kg, po after 30 mins. The format is functional. A digest of the protocol: as §1
The subject of test [7] is Mus musculus. In words: Effect on motor coordination in CD1 Albino mouse assessed as number of falls in 30 secs at 3 mg/kg, po after 30 mins by rotarod test. It is filed as functional. A digest of the protocol:
as §3

For test [8], the system named is Mus musculus. In words: Effect on motor coordination in CD1 Albino mouse assessed as number of falls in 30 secs at 10 mg/kg, po after 30 mins by rotarod test relative to control. The format is functional. A digest of the protocol:
as §3

The subject of test [9] is Mus musculus. In words: Anticonvulsant activity against pentylenetetrazole-induced seizure in CD1 Albino mouse assessed as shock latency at 30 mg/kg, po after 30 mins. It is filed as functional. A digest of the protocol: as §1
The subject of test [10] is Mus musculus. Description: Sedative activity in CD1 albino mouse assessed as reduction of explorative activity at 10 mg/kg, po after 30 mins by hole-board test. The format is functional, organism-based. Further details: dose 10 mg/kg. A digest of the protocol:
as §2

The test system of test [11] is Mus musculus. Description: Anxiolytic effect in CD1 albino mouse at 3 mg/kg, po after 30 mins by light-dark box test. The format is functional, organism-based. Further details: dose 3 mg/kg. A digest of the protocol:
(§4)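 Male CD-1 mice (22–24 g); test agent po in 1% CMC, 30 min before a light/dark box session; time (s) spent in the illuminated compartment measured. Means ± SEM of 14–21 mice.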

In test [12] the test system is Mus musculus. In words: Effect on ethanol-induced sleeping time in CD1 Albino mouse assessed as increase in duration of loss of righting reflex at 3 mg/kg, po after 30 mins. It is filed as functional, organism-based. The arrangement: dose 3 mg/kg. A digest of the protocol:
(§5)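 Male CD-1 mice dosed po (1% CMC suspension); ethanol 4 g/kg ip given 30 min after the compound. Sleep time taken as duration of loss of righting reflex, end-point 150 min.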

In test [13] the test system is Mus musculus. Description: Increase in learning and memory performance in CD1 albino mouse at 10 mg/kg, po after 24 hrs by passive avoidance test. The arrangement: dose 10 mg/kg. It is filed as functional, organism-based. A digest of the protocol: (§6)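 Passive avoidance in male CD-1 mice treated po 30 min before training; retention tested 24 h later. Latency to enter the dark compartment measured, maximum 60 s (training) and 180 s (retention). Means ± SEM of 15–18 mice.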

In test [14] the test system is Mus musculus. Description: Effect on ethanol-induced sleeping time in CD1 Albino mouse assessed as increase in duration of loss of righting reflex at 10 mg/kg, po after 30 mins. It is filed as functional, organism-based. Further details: dose 10 mg/kg. A digest of the protocol:
as §5

Test [15] has as its system Mus musculus. In words: Effect on ethanol-induced sleeping time in CD1 Albino mouse assessed as increase in duration of loss of righting reflex at 30 mg/kg, po after 30 mins. It is filed as functional, organism-based. Further details: dose 30 mg/kg. A digest of the protocol:
as §5

Test [16] relates to Mus musculus. In words: Sedative activity in CD1 albino mouse assessed as reduction of spontaneous motility at 3 mg/kg, po after 30 mins by hole-board test. The format is functional, organism-based. The arrangement: dose 3 mg/kg. A digest of the protocol: as §2
The species entered for test [17] is Mus musculus. In words: Reversal of anxiolytic effect in CD1 albino mouse by light-dark box test in presence of flumazenil. The format is functional, organism-based. A digest of the protocol:
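Light/dark box in male CD-1 mice: compound po (1% CMC) 30 min before test, with flumazenil given ip at […] in saline; time (s) in illuminated compartment recorded. Means ± SEM of 14–21 mice.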

The subject of test [18] is Mus musculus. Description: Sedative activity in CD1 albino mouse assessed as reduction of explorative activity at 30 mg/kg, po after 30 mins by hole-board test. The format is functional, organism-based. The arrangement: dose 30 mg/kg. A digest of the protocol: as §2
Test [19] deals with Mus musculus. Description: Sedative activity in CD1 albino mouse assessed as reduction of explorative activity at 3 mg/kg, po after 30 mins by hole-board test. It is filed as functional, organism-based. The arrangement: dose 3 mg/kg. A digest of the protocol: as §2
For test [20], the system named is Mus musculus. Description: Anxiolytic effect in CD1 albino mouse at 10 mg/kg, po after 30 mins by light-dark box test. Further details: dose 10 mg/kg. The format is functional, organism-based. A digest of the protocol:
as §4

The subject of test [21] is Mus musculus. In words: Anticonvulsant activity against pentylenetetrazole-induced seizure in CD1 Albino mouse assessed as shock latency at 10 mg/kg, po after 30 mins. The format is functional. A digest of the protocol: as §1
Test [22] deals with Mus musculus. Description: Sedative activity in CD1 albino mouse assessed as reduction of spontaneous motility at 10 mg/kg, po after 30 mins by hole-board test. It is filed as functional, organism-based. Further details: dose 10 mg/kg. A digest of the protocol:
as §2

Test [23] concerns Mus musculus. In words: Anticonvulsant activity against pentylenetetrazole-induced seizure in CD1 Albino mouse assessed as convulsant latency at 30 mg/kg, po after 30 mins. The format is functional. A digest of the protocol:
as §1

Test [24] deals with Mus musculus. In words: Increase in learning and memory performance in CD1 albino mouse at 3 mg/kg, po after 24 hrs by passive avoidance test. The format is functional, organism-based. The arrangement: dose 3 mg/kg. A digest of the protocol: as §6
In test [25] the test system is Mus musculus. In words: Sedative activity in CD1 albino mouse assessed as reduction of spontaneous motility at 30 mg/kg, po after 30 mins by hole-board test. The arrangement: dose 30 mg/kg. The format is functional, organism-based. A digest of the protocol: as §2
The test system of test [26] is Mus musculus. Description: Anticonvulsant activity against pentylenetetrazole-induced seizure in CD1 Albino mouse assessed as shock latency at 3 mg/kg, po after 30 mins. It is filed as functional. A digest of the protocol:
as §1

The compound `COc1ccccc1C(=O)c1cnn2c1n[n+]([O-])c1ccc(Cl)cc12` showed a Ki in test [1] of 4200 nM.
`O=C(c1cccs1)c1cnn2c1n[n+]([O-])c1ccc(OCc3ccccc3)cc12` registered a Ki in test [1] of 2.7 nM.
In the case of `O=C(c1cccs1)c1cnn2c1n[n+]([O-])c1ccc(Cl)cc12`, the Ki in [1] came to 62 nM.
For the compound `O=C(c1ccc[nH]1)c1cnn2c1n[n+]([O-])c1ccc(Oc3ccccc3)cc12`, in test [1], the Ki is 276 nM.
On to `CCOc1ccc2c(c1)n1ncc(C(=O)c3ccco3)c1n[n+]2[O-]`, for which the Activity in the test with Mus musculus [2] turned out to be 488.2 s; with Mus musculus [4], 0.6 count; with Mus musculus [6] it was 328.5 s; in the test with Mus musculus [7] it was 0.6 count; in the test on Mus musculus [8], 0.8 count. Besides, the result in the test on Mus musculus [3] and in the test on Mus musculus [5] was Active. The Ki in test [1] was 28 nM.
On to `CC(=O)c1cnn2c1n[n+]([O-])c1ccc(Oc3ccccc3)cc12`, for which, in test [1], the affinity, expressed as Ki, was 53 nM. This lies in the double-digit nanomolar range.
In the case of `O=C(c1ccco1)c1cnn2c1n[n+]([O-])c1ccc(OCc3ccccc3)cc12`, the Ki in test [1] came out at 1.4 nM. Against the preceding compound, the Ki is about 38-fold lower.
The compound `Cn1ccc(C(=O)c2cnn3c2n[n+]([O-])c2ccc(Cl)cc23)c1` returned an inhibitory constant (Ki) in test [1] of 380 nM. This Ki lies about 270-fold higher than the previous one.
With `COc1ccc(C(=O)c2cnn3c2n[n+]([O-])c2ccc(Cl)cc23)cc1`, the affinity in test [1] corresponds to a Ki of 1240 nM. This Ki is about 3.3-fold higher than that of the compound before.
On to `CC(=O)c1cnn2c1n[n+]([O-])c1ccc(Cl)cc12`, for which the Ki in test [1] worked out at 551 nM. This Ki is about 2.3-fold lower than that of the compound before.
In test [1], `O=C(c1cccnc1)c1cnn2c1n[n+]([O-])c1ccc(Cl)cc12` yielded a Ki of 2400 nM. This Ki lies about 4.4-fold higher than the previous one.
The same measure, in the same setting: next, `O=C(c1ccccc1)c1cnn2c1n[n+]([O-])c1ccc(Cl)cc12`: 3490 nM.
As to `O=C(c1ccc[nH]1)c1cnn2c1n[n+]([O-])c1ccc(Cl)cc12`, the Activity with Mus musculus [9] stood at 329.6 s; in the test with Mus musculus [2] it was 647.8 s; in the test on Mus musculus [4] it was 0.8 count; in the test on Mus musculus [6], 498.8 s; with Mus musculus [21], 264.7 s; in the test on Mus musculus [7], 0.6 count. Also, the Activity in the test with Mus musculus [23] amounted to 535.2 s; with Mus musculus [8], 1.2 count; with Mus musculus [26], 297.5 s. Also, the outcome in the test on Mus musculus [10], in the test with Mus musculus [11], in the test with Mus musculus [16], in the test filed under Mus musculus [17], in the test on Mus musculus [19] and with Mus musculus [22] was inactive. Besides, the result in the test with Mus musculus [12], in the test on Mus musculus [13], in the test with Mus musculus [14], in the test on Mus musculus [15], in the test on Mus musculus [18] and in the test with Mus musculus [20] was Active. The result in the test with Mus musculus [24] and with Mus musculus [25] was Active. The compound also displayed a Ki in test [1] of 4 nM.
`Cn1cccc1C(=O)c1cnn2c1n[n+]([O-])c1ccc(Oc3ccccc3)cc12`: in [1], the inhibition constant (Ki) turned out to be 1300 nM.
For the compound `CCOc1ccc2c(c1)n1ncc(C(=O)c3cccn3C)c1n[n+]2[O-]`, affinity in [1] was put at a Ki of 819 nM.
